# Results: ChEMBL document CHEMBL4513216, “Probing the Open Global Health Chemical Diversity Library for Multistage-Active Starting Points for Next-Generation Antimalarials” (ACS Infect Dis, 2020)
# Test: Toxicity liver stage against HepG2, at 10uM
# Type: cell-based
# Design: test concentration 10 uM, cell line HepG2-A16-CD81EGFP
# Conditions: human, HepG2-A16-CD81EGFP cells; read-out: INHIBITION
# Outline: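 Uninfected HepG2-A16-CD81EGFP cells, 3 × 10^3 per well, 1536-well, plated on prespotted compound at 10 μM final, parasite-free screening media added to match infected plates; puromycin 10 μM positive, DMSO 0.5% negative; run in parallel with 48 h PbLuc assay at 37 °C, 5% CO2; viability by CellTiter-Glo luminescence, normalized to controls.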
row,Compound,cytotoxicity at 10 µM [%]
1,C[C@@H]1CN(Cc2nc(Cc3ccccc3F)no2)C[C@H](C)O1,6.74
2,Cc1ccc(-c2nnc([C@H]3CCN(C4CCC4)C3)o2)cc1,8.81
3,CCN(CC)CCNc1c(-c2ccccc2)c(=O)c1=O,-0.686
4,CC1(C)CN(CC(O)C(C)(C)C)C(=O)CN(C(=O)c2ccccc2)C1 (stereo not given),-6.87
5,O=C1CN(S(=O)(=O)c2ccc(F)cc2)CC(O)CN1CC1CC1 (stereo not given),0.227
6,COc1cc(OC)c(C2CC(=O)Oc3cc(C)[nH]c(=O)c32)cc1OC (stereo not given),-4.81
7,Cc1cc(O)cc(=O)n1CCCC(=O)Nc1n[nH]c2cc(Br)ccc12,-16.2
8,CCCc1cc(=O)[nH]c(SCc2ccccn2)n1,-3.53
9,O=C(NCC(Cc1cccc(F)c1)N1CCCC1=O)c1ccc[nH]c1=O (stereo not given),-2.42
10,Cc1cc(C(=O)N2C[C@@H]3CCCO[C@@H]3[C@H](N3CCOCC3)C2)c(C)[nH]1,4.5
11,CN(C)C(=O)CN1CCC2(C1)CN(CC1CCOCC1)C2,-9.91
12,CC1=N[C@@]2(CC[C@@H]3CN(CC(C)C)C[C@@H]32)C(=O)N1,6.5
13,CNC(=O)c1cnc2n1CCN(Cc1cccnc1OC)C2,8.91
14,O=S(=O)(C1CC1)N1CC[C@H](OCC2CC2)[C@@H]1Cc1ccncc1,7.67
15,Cc1ccc(CC(=O)N2CCCn3nnc(Cn4cccn4)c3C2)cc1,9.58
16,CC1=Nc2c(c(=O)[nH]n2C2CCOCC2)C(c2cccc(Br)c2)S1 (stereo not given),5.91
17,COc1ccc(CNc2n[nH]c(C)n2)cc1,1.64
18,NC(=O)c1ccn(COc2ccccc2Cl)n1,2.96
19,Cc1nc(C)c(CC(=O)N2CCC(c3ccn4nccc4n3)CC2)s1,-0.743
20,O=C(NC[C@]1(O)CCN(Cc2ccccc2F)C[C@H]1O)c1c[nH]cn1,4.41
21,Cc1nccn1[C@@H]1CC[C@@H](NC(=O)CCCn2cccn2)[C@H]1O,-6.28
22,Cn1ccc(C(=O)N2CCCCC2c2cc(CCO)[nH]n2)n1 (stereo not given),-0.01

row,Compound,cytotoxicity at 10 µM [%]
1,NCCCC(=O)NCC1(O)CCCN(c2ccnc3cccnc23)C1 (stereo not given),3.71
2,CN(C)c1cc(C2CCCN(Cc3cnn(C)c3)C2)ccn1 (stereo not given),-1.88
3,c1cc(N2CCOCC(Cc3ccc4[nH]ccc4c3)C2)ncn1 (stereo not given),-15.9
4,Cc1ccc([C@@]2(O)CC[C@@H]3CN(S(=O)(=O)C(C)C)C[C@@H]32)cc1,-38.9
5,Cc1cc(-c2cnc(NC3CC3)nc2-c2ccoc2)on1,-25.6
6,Cc1ccc(-c2cccc(CC3(C(=O)O)CCOCC3)c2)c(C)c1,-29.8
7,CCc1nccn1-c1cncc(C2CCCN2CC(=O)N2CCCC2)n1 (stereo not given),0.193
8,FC(F)(F)Cn1ccnc1CNCCn1cccn1,-6.4
9,CN1CCC(Nc2cc(Cl)ccc2OCC(F)(F)F)C1=O (stereo not given),-2.71
10,CCCOc1cc(CNC(=O)Nc2ccccn2)ccn1,-2.25
11,CC(C)OCc1ccccc1CNC(=O)C(C)S(=O)(=O)C(C)C (stereo not given),-3.92
12,CCOc1ccc(SCCS(=O)(=O)CC)cc1,-2.91
13,COc1ncccc1N(C)C(=O)Cn1cc(-c2ccccc2)nn1,-1.11
14,CSc1ccc(NCC(=O)NC(=O)NCC(F)(F)F)cc1F,-7.91
15,CC(C)COC(=O)N1CCCN(C(C)c2nnc(CC(C)C)o2)CC1 (stereo not given),8.69
16,CN(C)c1cc(CNC(=O)CC2CCCCC2)ccn1,9.24
17,Cc1ccccc1CCCN1C(=O)CC2(CCSC2)C1=O (stereo not given),-3.45
18,CCC1CCC(CNC(=O)c2c[nH]c(=O)c(Cl)c2)CC1 (stereo not given),-8.46
19,CSCC(=O)Nc1ncc(I)cc1C,-4.7
20,CCOC(=O)c1ccc(NC(=O)c2cc3c([nH]c2=O)CCCC3)cc1,9.13
21,COc1ccc(OCC(=O)NS(=O)(=O)c2cc(C)ccc2C)cc1,7.19
22,COc1cc(C)nc(N2CCN(C(=O)CCc3ccsc3)CC2)n1,10

row,Compound,cytotoxicity at 10 µM [%]
1,CS(=O)(=O)NCCC1CCCCN1C(=O)NCc1ccccn1 (stereo not given),-0.871
2,O=C(NCc1cc2ccccc2[nH]1)C1CCCN(C(=O)N2CCCC2)C1 (stereo not given),6.81
3,CC(C)Oc1cccc(C(O)CNC(=O)Nc2cccs2)c1 (stereo not given),2.19
4,OC1CCN(c2ccccc2NCc2nc(-c3ccoc3)no2)CC1,14.5
5,COc1ccc2c(c1)C(=O)N(C)C1(CCN(CC3CC3)CC1)N2,6.4
6,CCC(=O)N1CCC(NC2CCCC2)C1 (stereo not given),-4.26
7,CS(=O)(=O)CCNCc1ccc(OCc2ccccn2)cc1,-128
8,CN(Cc1nnc(-c2cccs2)o1)Cc1nc2c(s1)CCCC2,2.4
9,NC(=O)CN(Cc1ccc(Br)cc1)C(=O)c1cnccn1,8.48
10,O=S(=O)(CCSc1nccn1C1CC1)c1ccccc1,-4.63
11,O=C(c1cc(F)ccc1O)N1CCN(C2CCOCC2)CC1,-4.9
12,COc1cc(C)c(CNC(C)c2csc(C)n2)cc1OC (stereo not given),5.06
13,COCCCS(=O)(=O)N(Cc1cccc(C)c1)Cc1ccccn1,2.47
14,COc1ccc(C(C)Nc2ncc(C(N)=O)cc2Cl)c(OC)c1 (stereo not given),19.1
15,Cc1cc(=O)n2nc(Oc3cccc(C(N)=O)c3)sc2n1,-7.88
16,CCn1nc(-c2ccccc2F)ccc1=O,12.9
17,CCCc1cc(NC2CCc3ncnn3C2)n2ncnc2n1 (stereo not given),-4.17
18,CCc1nc2n(n1)CC(Nc1cc(C)nc3ncnn13)CC2 (stereo not given),-9.91
19,CC(C)N(C)Cc1ncn2c1CN(C(=O)C1CCCO1)CCC2 (stereo not given),-103
20,COCCN1C(=O)[C@]2(CC[C@@H]3CN(S(=O)(=O)CC(C)C)C[C@@H]32)N=C1C,-69.3
21,Cc1ncncc1-c1ccnc(N(C)C)n1,-8.3
22,CC(C)Nc1nc2c(s1)C(=O)CN(CC1CC1)C2,-10.1

row,Compound,cytotoxicity at 10 µM [%]
1,CC(C)c1nc(CCn2cncn2)n(-c2ccc3c(c2)OCCO3)n1,6.52
2,Cc1nc(C2CCN(C(=O)COC(C)C)CC2)cc(N2CCOCC2)n1,-8.8
3,Fc1ccccc1-c1cc(N2[C@@H]3CC[C@H]2CNC3)n2nccc2n1,23.1
4,C[C@@H]1CN(c2ccc(Cl)cn2)C[C@]1(C)O,4.38
5,Cc1nc2c(C(=O)O)cccc2n1-c1ccc(C(=O)N2CCCC2)o1,-2.36
6,CCCn1c(C)c(CC(=O)N(C)CC(=O)OC)c2c1CC(C)(C)CC2=O,-0.839
7,CC(C)[C@H]1CN(CCCO)C[C@@H]1NC(=O)CCS(C)(=O)=O,2.91
8,CC(C)n1ccnc1C1CCN(C(=O)N2CCCC2)CC1,0.386
9,CN(C)S(=O)(=O)N1CC[C@]2(O)CCN(CCc3cccc(F)c3)C[C@@H]2C1,-3.38
10,O=C(O)C1(n2ccc(-c3ccco3)n2)CCN(Cc2ccccn2)CC1,-137
11,CCn1cnc(NC(=O)NCC2CCS(=O)(=O)CC2)n1,5.08
12,Cc1cc(NCCCNc2cccnc2)n2nc(C)c(C)c2n1,2.35
13,CC(C)Cc1cc(C(=O)NCC2CCN(c3ccccc3F)C2)on1 (stereo not given),0.075
14,CN1C(=O)C(c2ccccc2)CC12CCN(CCN1CCCC1=O)CC2 (stereo not given),-14.6
15,COCCN1CCCC(CN(C)c2nc3c(s2)c(C)nn3C)C1 (stereo not given),5.37
16,CCc1cnc(N)nc1N[C@@H](C)c1ncccc1C,-3.94
17,c1cnn(Cc2ccc(CN3CCC4(CCCNC4)C3)cc2)c1 (stereo not given),-3.71
18,CC(C)(C)c1ncc2c(n1)CN(c1cc(NCCO)nc(N)n1)C2,3.5
19,O=C1N(Cc2ccc(F)c(F)c2)CCCC1(O)CNCc1ccccn1 (stereo not given),-2.63
20,Cc1cccc(C(C(=O)N(C)Cc2ccco2)N(C)C)c1 (stereo not given),3.15
21,CCN(CC)Cc1ccc(C(=O)N2CCCC2Cn2cccn2)o1 (stereo not given),-10.5
22,Cc1noc(C)c1C(=O)N1CCCN(Cc2nccn2C(C)C)CC1,-3.92

row,Compound,cytotoxicity at 10 µM [%]
1,COCCOc1ccc(NC(=O)N2CCCC2c2ccsc2)cn1 (stereo not given),-8.33
2,CC(=O)NC1CCCN(C(=O)NCc2cccnc2-n2cccn2)C1 (stereo not given),5.56
3,O=C(c1ccccc1N1CCOCC1)N1CCCC(n2cccn2)C1 (stereo not given),-7.32
4,O=C(CN1CCc2c(ncn2C2CC2)C1)NC1CC1,1.01
5,COc1c(CNCC(O)c2cccc(F)c2)c(C(C)C)nn1C (stereo not given),2.31
6,CN(Cc1nnc(-c2ccco2)o1)CC1CCCN1c1cccnn1 (stereo not given),5.68
7,CN1CCO[C@@H]2CN(S(=O)(=O)c3ccccc3)CC[C@@H]2C1,-0.461
8,Cc1nc(CN2CCCn3cnc(COCC4CC4)c3C2)cs1,7.04
9,CN(C)C[C@H]1OC[C@@H]2CCN(C(=O)c3cccn3C)C[C@@H]21,-2.29
10,O=C1COC2(CCN(Cc3ccco3)CC2)CN1CCn1cccn1,10.2
11,Cn1cc2c(n1)C(CNC1CCOCC1)OCC2 (stereo not given),9.31
12,Cc1ccc(N2C[C@@H]3CN(Cc4ccsc4)CCO[C@@H]3C2)nn1,3.32
13,O=C(NCc1ccco1)[C@@H]1COC[C@H]2CN(c3ncc(F)cn3)C[C@H]21,-5.67
14,COCCN1CCC2(C1)CN(c1ncc(F)cn1)C2,4.68
15,Cc1ccsc1C(=O)N1CCC2(CC1)C(=O)N(C)CCN2CC1CC1,-110
16,CCS(=O)(=O)NC[C@]12COC[C@H]1CN(Cc1ccccn1)C2,-72.5
17,Cn1nc(Cn2ccnc2)c2c1CN(c1nccs1)C2,3.61
18,Cc1occc1C(=O)N1CCc2c(CNc3ncccn3)cncc2C1,-83.1
19,c1ccc(N2CCOC3(CCCN(c4nncs4)C3)C2)nc1 (stereo not given),9.17
20,O=C(c1ccc[nH]1)N1CCC2(CCCN2Cc2cccnc2)CC1,6.89
21,NC1CC(C(F)(F)F)=NC=C1c1ccccc1 (stereo not given),-9.16
22,O=C(c1ccccn1)N1C[C@H]2CC[C@@H](C1)N(C(=O)Cc1cccs1)C2,-1.13
